A selection: hits, their analogues and other compounds. The true share with any hit is near 2.5%.
SENP7 block: SENP7 protease inhibitors, primary screen, biochemical, luminescence, uHTS. 330,000 compounds, 1.5% hits. Sentrin-specific protease 7 (Homo sapiens), Q9BQF6. recombinant SENP7, Z-RLRGG-aminoluciferin luminescence, 40 min. inhibition, % at 5 µM. AID 434973, 2010;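 active = inhibition above about 50% at the single test dose, limit read from the data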;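 note: plate controls were DMSO with enzyme for no effect and no enzyme buffer wells for full effect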
SENP8 block-1: SENP8 protease inhibitors, primary screen, biochemical, luminescence | purified SENP8, Z-RLRGG-aminoluciferin cleavage | Sentrin-specific protease 8 (Homo sapiens), Q96LD8 | 330,000 compounds, 1.2% hits | inhibition, % at 10 µM; in the data active = inhibition above about 50%
Target sequence (Q96LD8 whole entry, looked up): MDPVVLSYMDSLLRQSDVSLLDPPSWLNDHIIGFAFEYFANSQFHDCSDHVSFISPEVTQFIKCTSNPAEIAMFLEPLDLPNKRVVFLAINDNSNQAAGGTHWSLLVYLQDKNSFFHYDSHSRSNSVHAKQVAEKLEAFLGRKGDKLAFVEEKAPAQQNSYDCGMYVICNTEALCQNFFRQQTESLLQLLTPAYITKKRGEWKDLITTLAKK
SENP1 FRET inh: human SENP1 catalytic domain inhibitors, primary screen, biochemical, FRET, uHTS. Sentrin-specific protease 1 (Homo sapiens), Q9P0U3. recombinant SENP1 catalytic domain, CyPet-SUMO1-YPet FRET cleavage. inhibition, % at 10 µM. 360,000 compounds, 0.21% hits;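 active = inhibition at least 30% at 10 µM, raw YFP signal under a set limit, fluorescence ratio 0.5 to 1.5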;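 note: 0% = enzyme with DMSO and 100% = no enzyme wells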
Target sequence (Q9P0U3 419-644 limits assumed): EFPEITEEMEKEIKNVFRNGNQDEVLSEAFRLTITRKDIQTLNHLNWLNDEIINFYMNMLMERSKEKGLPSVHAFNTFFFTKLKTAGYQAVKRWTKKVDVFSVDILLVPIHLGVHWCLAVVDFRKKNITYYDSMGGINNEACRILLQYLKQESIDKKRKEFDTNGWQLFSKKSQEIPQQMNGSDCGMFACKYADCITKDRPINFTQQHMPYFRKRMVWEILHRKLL
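material = recombinant human SENP1 catalytic domain, His6-tagged | quantity = 20 pM enzyme | reagent = 25 nM SUMO1 FRET substrate | compound dosing = 10 µM single point, 0.5% DMSO | timing = 50 min enzyme reaction, room temperature, light-protected | detection = FRET, CFP and YFP emission | control set = no-enzyme low, enzyme-DMSO high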
SENP6 inh: SENP6 protease inhibitors, primary screen, biochemical, luminescence, uHTS; 330,000 compounds, 1.8% hits; inhibition, % at 10 µM; Recombinant SENP6 catalytic domain, aminoluciferin luminescence; AID 2599, 2010; Sentrin-specific protease 6 (Homo sapiens), Q9GZR1;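 active = inhibition above about 50% at the single tested dose, limit read from the data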;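 note: plate controls were DMSO wells with enzyme for no effect and DMSO wells lacking enzyme for full effect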
SENP8 block-2: human SENP8 protease inhibitors, primary screen, biochemical, fluorescence, Nedd8 protein substrate, uHTS; recombinant SENP8; 360,000 compounds, 0.64% hits; inhibition, % at 20 µM; in the data active = inhibition mostly above about 40%, no sharp cut-off; inactive = mostly below about 27%
SENP8 conf: SENP8 protease inhibitors, retest, confirmation, biochemical, luminescence, single concentration | shares compounds with SENP7 block | Recombinant SENP8, Z-RLRGG-aminoluciferin luminescence, 60 min | inhibition, % at 12.5 µM | 6,200 compounds, 40% hits;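 active = mean inhibition across replicates above about 50%, limit read from the data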
SENP6 confirm: SENP6 protease inhibitors, confirmation, biochemical, luminescence, single concentration; inhibition, % at 12.5 µM; shares compounds with SENP7 block; recombinant SENP6, Z-RLRGG-aminoluciferin luminescence; 6,200 compounds, 58% hits; AID 488915, 2010
SENP7 conf: SENP7 protease inhibitors, retest, confirmation, biochemical, luminescence, single concentration; shares compounds with SENP7 block; recombinant SENP7, Z-RLRGG-aminoluciferin luminescence, 40 min; inhibition, % at 12.5 µM; 6,200 compounds, 69% hits
Casp3 SENP sel: caspase-3 protease inhibitors, confirmation, selectivity assay for SENP inhibitor project, biochemical, single concentration; shares compounds with SENP7 block; purified caspase-3, Z-DEVD-aminoluciferin luminescence, 60 min; inhibition, % at 12.5 µM; 6,200 compounds, 60% hits; AID 488918, 2010;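 active = mean inhibition above about 50%, limit read from the data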;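 note: plate controls were enzyme with DMSO for no effect and wells without caspase-3 for full effect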
Target sequence (P42574 28-227 limits assumed): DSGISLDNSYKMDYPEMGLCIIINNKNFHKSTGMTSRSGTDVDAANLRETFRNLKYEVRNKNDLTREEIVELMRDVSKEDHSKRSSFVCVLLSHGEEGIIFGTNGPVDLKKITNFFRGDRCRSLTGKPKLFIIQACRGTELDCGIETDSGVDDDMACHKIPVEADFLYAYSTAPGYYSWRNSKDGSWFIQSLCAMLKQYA
Luc interf: luminescence interference (SENP counter-screen); shares compounds with SENP7 block; Pre-incubated SENP8/Z-RLRGG-aminoluciferin, luciferase luminescence interference; inhibition, % at 12.5 µM; 6,200 compounds, 39% hits; AID 488919;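 active = mean inhibition above about 50% when retested at one dose, limit read from the data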;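 note: plate controls were DMSO wells with completed reaction for no effect and substrate without enzyme for full effect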
* marks the source's active call; other numbers are inactive results; i = inactive; nt = not tested or not shown.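 Rule for the calls, unless noted: active = mean inhibition above about 50% in the one-dose retest (limit read from the data); inactive = the rest.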

SMILES	SENP7 block	SENP8 block-1	SENP1 FRET inh	SENP6 inh	SENP8 block-2	SENP8 conf	SENP6 confirm	SENP7 conf	Casp3 SENP sel	Luc interf
N#C/C(=C\c1ccco1)c1nc2ccccc2s1	88*	87*	-36	89*	-5	88*	91*	97*	84*	30
CCOc1ccc(Nc2nc(-c3cccnc3)cs2)cc1	70*	18	-1	20	-1	-9	11	11	6	-3
O=[N+]([O-])c1ccc(O)c(C=NN2CCCCC2)c1	nt	nt	3	nt	26	nt	nt	nt	nt	nt
O=c1c2ccccc2sn1-c1ccc(F)cc1	36	74*	-2	82*	11	84*	84*	96*	91*	84*
CSCCC1COC(c2cccs2)=N1 (stereo not drawn)	-7	-20	2	-31	22	nt	nt	nt	nt	nt
CC(C)[C@H](NS(=O)(=O)c1ccc(Cl)cc1)C(=O)OCC(=O)c1c(N)n(C)c(=O)n(C)c1=O	4	-5	2	3	11	nt	nt	nt	nt	nt
N#CC1=C2C=Cc3ccccc3N2CCCC1=O	49	14	-68	52*	-18	36	36	76*	68*	9
CSCC[C@H](NC(=O)Cc1c(C)c2c(cc(C)c3c(C)coc32)oc1=O)C(=O)O	3	10	1	10	-295	nt	nt	nt	nt	nt
O=C1C=C(c2cccc(Cl)c2)C[C@@H](c2ccc3c(c2)OCO3)C1	4	2	4	-5	7	nt	nt	nt	nt	nt
CCC(C(=O)NCCCN(CC)Cc1ccccc1)n1nc(C)c2sc3ccccc3c2c1=O (stereo not drawn)	9	-13	0	-8	-2	nt	nt	nt	nt	nt
O=C(/C=C/c1ccccc1Cl)c1cccnc1	-9	-3	-1	-9	17	nt	nt	nt	nt	nt
Nc1ccc2c(c1)C(O)c1cccc(C(=O)O)c1-2 (stereo not drawn)	nt	nt	1	nt	-160	nt	nt	nt	nt	nt
CC(OC(=O)c1ccccc1Nc1ccc(SC(F)F)cc1)C(N)=O (stereo not drawn)	-6	-10	-1	5	-119	nt	nt	nt	nt	nt
Cc1ccc2nc(SCC(=O)NCCc3ccccc3)nc(=O)n2c1	9	-3	0	-11	-233	nt	nt	nt	nt	nt
COc1ccc([C@H]2CC(=O)C=C(c3ccc(O)cc3)C2)cc1OC	2	-5	-18	7	16	nt	nt	nt	nt	nt
Cc1nc(/C(N)=N/OC(=O)c2ccccc2Cl)c(C(F)(F)F)o1	88*	80*	2	83*	-2	88*	88*	98*	95*	88*
C(=C\c1ccccc1)/C=N/N1CCN(c2ccccn2)CC1	56*	40	1	74*	18	39	52*	32	62*	29
CN(C)c1ccc(-c2nc3ccccc3n2C)cc1	96*	89*	1	91*	-261	96*	98*	102*	98*	96*
O=C(/C=C/c1ccc(OC2CSC2)cc1)c1ccccc1	55*	54*	1	38	11	-2	15	6	-7	26
O=C(/C=C/c1ccccc1Cl)Nc1ccccc1	99*	96*	0	97*	22	8	99*	103*	94*	95*
O=C(Nc1c2c(nn1-c1ccc(Cl)cc1)CS(=O)(=O)C2)c1ccccc1	-1	-1	-2	-9	5	nt	nt	nt	nt	nt
O=C(O)c1ccc(-c2nc(-c3ccc(Cl)cc3)cs2)cc1	nt	nt	4	nt	-135	nt	nt	nt	nt	nt
CCOC(=O)CSc1nc2cccnc2n1C	-6	-12	3	-2	3	nt	nt	nt	nt	nt
CN(C)c1ccc(/C=N/N2C(=O)c3ccccc3C2=O)cc1	91*	72*	-10	-3	26	28	71*	61*	51*	18
CC(C)(C)c1ccc(C(=O)O/N=C(\N)c2ccccc2)cc1	95*	90*	2	93*	10	96*	96*	102*	92*	39
SMILES	SENP7 block	SENP8 block-1	SENP1 FRET inh	SENP6 inh	SENP8 block-2	SENP8 conf	SENP6 confirm	SENP7 conf	Casp3 SENP sel	Luc interf
O=c1cc(-c2ccccc2)oc2ccc(Cl)cc12	nt	nt	-1	nt	20	nt	nt	nt	nt	nt
O=C(CN1CCOCC1)NN=Cc1ccc([N+](=O)[O-])o1	nt	nt	0	nt	26	nt	nt	nt	nt	nt
CSc1cccc(NC(=O)/C=C/c2ccccc2)c1	49	16	0	51*	15	57*	54*	81*	28	65*
COc1ccc(/C=N/N2CCN(c3ccccc3OC)CC2)cc1Br	12	32	-1	59*	20	39	42	76*	19	8
CCOC(=O)c1ccc(NC(=O)c2cnccn2)cc1	-7	-19	-2	-19	-10	nt	nt	nt	nt	nt
Cc1ccc(NC(=S)Nc2cccc3cnccc23)cc1C	15	54*	-9	65*	-212	12	20	8	0	-1
Cc1ccc(NC(=O)C2CCN(S(=O)(=O)c3ccc4c(c3)C(C)(C)C(=O)N4C)CC2)c(C)c1	16	-6	0	4	8	nt	nt	nt	nt	nt
COc1ccc(Nc2nc(C)cc(C)n2)cc1Cl	67*	39	3	70*	20	62*	59*	86*	68*	65*
Cc1nc2cc(NC(=O)c3ccc(Br)s3)ccc2s1	70*	46	1	70*	13	22	51*	91*	48	0
O=C(NN1C(=O)/C(=C/c2ccc(O)c(O)c2)SC1=S)c1ccccc1	5	-12	32	-16	32	nt	nt	nt	nt	nt
O=C(CSc1ccccn1)c1ccc2c(c1)OCO2	73*	54*	1	84*	12	41	70*	92*	84*	75*
Nc1nc(-c2ccc3c(c2)CCCC3)cs1	56*	53*	-2	79*	17	65*	75*	91*	51*	70*

Screens from PubChem BioAssay.
